Laboratory results from ChEMBL document CHEMBL4002590, “Design and Synthesis of a Pan-Janus Kinase Inhibitor Clinical Candidate (PF-06263276) Suitable for Inhaled and Topical Delivery for the Treatment of Inflammatory Diseases of the Lungs and Skin” (J Med Chem, 2017).
Values after ≈ are worked out from the molar mass of the structure shown. Active and inactive are the calls of the source. The calls are words filed in the database; no cut-off is given here.

Key:
[1] = Volume of distribution at steady state in dog at 0.1 mg/kg, iv administered as 30 mins infusion; format: ADME, organism-based, Canis lupus familiaris; settings: in vivo, read-out: Vdss
Mus musculus [2] = assay: Effect on nerve activation in mouse up to 2 mg inhalation administered as micelle vehicle to delta fiber sensory nerve preparation; settings: in vivo, inhaled_or_intranasal
Method in brief: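 Mouse A delta fiber sensory nerve preparation given up to 2 mg in 400 μL of micelle vehicle; nerve activation recorded.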

[3] = molecular target: Alpha-2B adrenergic receptor (Homo sapiens) (UniProt P18089); assay: Antagonist activity at recombinant human alpha 2B adrenergic receptor expressed in HEK293 cells assessed as inhibition of dexmedetomidine-induced cAMP accumulation at 10 uM after 30 mins by HTRF method; format: functional, cell-based
Chain of Alpha-2B adrenergic receptor (Homo sapiens) (P18089 whole entry, the tested form may be a part): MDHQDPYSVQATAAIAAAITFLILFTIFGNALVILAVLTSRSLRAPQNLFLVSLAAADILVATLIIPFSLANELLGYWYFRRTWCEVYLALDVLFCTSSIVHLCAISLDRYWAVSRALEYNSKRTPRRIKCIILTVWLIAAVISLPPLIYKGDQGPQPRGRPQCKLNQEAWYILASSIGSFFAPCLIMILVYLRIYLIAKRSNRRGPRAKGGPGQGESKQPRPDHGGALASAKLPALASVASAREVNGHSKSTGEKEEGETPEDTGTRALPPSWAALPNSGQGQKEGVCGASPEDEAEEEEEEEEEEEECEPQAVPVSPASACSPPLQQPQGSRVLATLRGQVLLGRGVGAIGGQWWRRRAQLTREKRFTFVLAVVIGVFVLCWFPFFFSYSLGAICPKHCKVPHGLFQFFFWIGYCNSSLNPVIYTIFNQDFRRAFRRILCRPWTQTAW

Canis familiaris [4] = assay: Intrinsic clearance in dog at 0.1 mg/kg, iv administered as 30 mins infusion; format: ADME, organism-based, Canis lupus familiaris; settings: in vivo, 0.5 h
[5] = molecular target: T1, Tyrosine-protein kinase JAK2 (Homo sapiens, UniProt O60674); assay: Inhibition of JAK2 homodimer in human whole blood assessed as inhibition of GM-CSF induced STAT5 phosphorylation preincubated for 45 mins followed by GM-CSF addition and measured after 20 mins by flow cytometric analysis
T1 sequence (O60674 whole entry): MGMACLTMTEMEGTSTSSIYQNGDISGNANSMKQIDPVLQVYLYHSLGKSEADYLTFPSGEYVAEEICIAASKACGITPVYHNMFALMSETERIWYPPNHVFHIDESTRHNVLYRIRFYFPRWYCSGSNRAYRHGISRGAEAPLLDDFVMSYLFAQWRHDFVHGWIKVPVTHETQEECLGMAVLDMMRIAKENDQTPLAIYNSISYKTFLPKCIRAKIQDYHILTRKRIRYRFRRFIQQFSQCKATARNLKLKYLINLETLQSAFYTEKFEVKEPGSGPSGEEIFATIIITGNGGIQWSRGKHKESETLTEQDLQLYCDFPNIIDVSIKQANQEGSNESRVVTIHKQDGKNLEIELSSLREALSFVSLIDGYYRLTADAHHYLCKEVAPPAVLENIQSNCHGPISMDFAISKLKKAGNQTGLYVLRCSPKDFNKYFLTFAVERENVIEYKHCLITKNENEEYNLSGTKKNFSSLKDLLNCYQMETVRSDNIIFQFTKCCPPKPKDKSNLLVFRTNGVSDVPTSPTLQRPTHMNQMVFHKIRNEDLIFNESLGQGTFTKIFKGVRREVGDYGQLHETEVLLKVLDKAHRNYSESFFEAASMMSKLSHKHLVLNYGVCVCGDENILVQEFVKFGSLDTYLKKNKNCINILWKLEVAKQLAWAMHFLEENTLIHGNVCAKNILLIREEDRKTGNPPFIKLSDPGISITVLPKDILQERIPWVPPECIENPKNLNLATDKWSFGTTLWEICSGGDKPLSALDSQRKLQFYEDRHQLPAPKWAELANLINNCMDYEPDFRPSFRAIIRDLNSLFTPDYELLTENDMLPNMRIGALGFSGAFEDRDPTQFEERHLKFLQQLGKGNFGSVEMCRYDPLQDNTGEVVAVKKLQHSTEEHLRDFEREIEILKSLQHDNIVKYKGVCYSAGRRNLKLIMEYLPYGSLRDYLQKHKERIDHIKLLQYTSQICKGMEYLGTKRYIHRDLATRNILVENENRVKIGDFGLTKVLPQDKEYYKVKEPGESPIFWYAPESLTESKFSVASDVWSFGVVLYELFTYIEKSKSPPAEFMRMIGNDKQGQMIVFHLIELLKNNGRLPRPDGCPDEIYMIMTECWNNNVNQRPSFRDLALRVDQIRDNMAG

[6] = molecular target: Aurora kinase A (Homo sapiens) (UniProt O14965); assay: Inhibition of recombinant human AurA/Aur 2 kinase expressed in insect Sf21 cells at 10 uM using Ulight-RRRSLLE substrate after 15 mins by LANCE assay
Chain of Aurora kinase A (Homo sapiens) (O14965 whole entry): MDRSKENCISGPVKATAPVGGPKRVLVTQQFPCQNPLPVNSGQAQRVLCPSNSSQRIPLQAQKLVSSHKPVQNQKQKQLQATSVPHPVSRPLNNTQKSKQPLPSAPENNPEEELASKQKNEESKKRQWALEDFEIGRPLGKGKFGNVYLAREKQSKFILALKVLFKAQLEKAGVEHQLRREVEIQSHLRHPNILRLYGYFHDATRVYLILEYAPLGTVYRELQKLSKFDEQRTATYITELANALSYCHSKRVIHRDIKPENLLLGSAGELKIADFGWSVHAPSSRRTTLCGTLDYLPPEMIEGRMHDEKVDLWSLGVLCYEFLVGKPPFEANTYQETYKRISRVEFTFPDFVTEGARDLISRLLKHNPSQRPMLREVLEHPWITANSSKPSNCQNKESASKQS
Method in brief: (§1)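 Single-point screen at 10 μM within a broad panel of radioligand binding and enzyme inhibition assays covering receptors, transporters, enzymes and ion channels.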

[7] = Plasma protein binding in dog at 0.1 mg/kg, iv administered as 30 mins infusion; format: ADME, organism-based, Canis lupus familiaris; settings: read-out: PPB
[8] = molecular target: Tyrosine-protein kinase ABL1 (Homo sapiens) (UniProt P00519); assay: Inhibition of recombinant human Abl kinase expressed in insect cells at 10 uM using Ulight-TK peptide substrate after 30 mins by LANCE method; method in brief: as §1
Chain of Tyrosine-protein kinase ABL1 (Homo sapiens) (P00519 whole entry): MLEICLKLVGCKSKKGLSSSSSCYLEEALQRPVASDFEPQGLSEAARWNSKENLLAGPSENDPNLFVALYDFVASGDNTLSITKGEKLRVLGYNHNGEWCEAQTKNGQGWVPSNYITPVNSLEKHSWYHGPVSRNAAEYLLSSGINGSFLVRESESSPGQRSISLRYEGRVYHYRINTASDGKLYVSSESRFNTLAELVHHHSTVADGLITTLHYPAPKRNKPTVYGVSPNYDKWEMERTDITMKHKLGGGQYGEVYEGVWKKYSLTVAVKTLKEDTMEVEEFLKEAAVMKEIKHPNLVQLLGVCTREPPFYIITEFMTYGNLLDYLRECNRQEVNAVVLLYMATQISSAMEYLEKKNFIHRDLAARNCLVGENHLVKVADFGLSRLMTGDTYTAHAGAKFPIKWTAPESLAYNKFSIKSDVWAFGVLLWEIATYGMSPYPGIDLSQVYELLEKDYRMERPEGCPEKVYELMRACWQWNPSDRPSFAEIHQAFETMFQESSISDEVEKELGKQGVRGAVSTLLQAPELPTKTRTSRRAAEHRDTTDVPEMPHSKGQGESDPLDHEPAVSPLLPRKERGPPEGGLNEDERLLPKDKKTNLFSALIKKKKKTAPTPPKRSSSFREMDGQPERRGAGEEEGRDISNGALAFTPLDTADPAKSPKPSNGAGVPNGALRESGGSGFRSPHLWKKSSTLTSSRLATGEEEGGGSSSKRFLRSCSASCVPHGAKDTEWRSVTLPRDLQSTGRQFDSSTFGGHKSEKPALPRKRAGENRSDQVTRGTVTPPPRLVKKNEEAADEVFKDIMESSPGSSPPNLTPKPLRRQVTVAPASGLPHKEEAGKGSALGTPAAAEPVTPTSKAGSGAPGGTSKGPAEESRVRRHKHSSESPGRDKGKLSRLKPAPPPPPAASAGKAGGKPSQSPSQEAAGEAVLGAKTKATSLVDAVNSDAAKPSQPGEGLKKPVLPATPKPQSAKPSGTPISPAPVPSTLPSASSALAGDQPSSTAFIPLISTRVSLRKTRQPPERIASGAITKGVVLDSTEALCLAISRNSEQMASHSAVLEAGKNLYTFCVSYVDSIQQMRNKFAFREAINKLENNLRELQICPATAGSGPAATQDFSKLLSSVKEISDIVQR

Mus musculus [9] = assay: In vivo receptor occupancy at JAK1 in Balb/c mouse lungs at 10 to 100 ug, it measured after 4 hrs; format: functional, organism-based
Method in brief: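 JAK1 target occupancy in mouse lung measured over time after i.t. administration of 10 μg or 100 μg.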

Canis familiaris [10] = assay: Unbound clearance in dog at 0.1 mg/kg, iv administered as 30 mins infusion; format: ADME, organism-based, Canis lupus familiaris; settings: in vivo, 0.5 h
Mus musculus [11] = assay: In vivo inhibition of JAK2/TYK2 in Balb/c mouse model of IL-23 induced inflammation assessed as reduction of ear swelling pretreated topically as 4 % solution bid on ear for 12 consecutive days followed by IL-23 stimulation at 2 hrs post compound treatment on day 2, 4, 7, 9 and 11; format: functional
Method in brief: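 Mouse ear dermal model: compound applied topically as a 4% solution in propylene glycol 30, PEG400 30, dimethyl isosorbide 10, glycerin 25.9, BHA 0.1 (% wt/wt); repeated IL-23 ear injections, with ear swelling followed over 11 days.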

JAK1/TYK2 (Homo sapiens) = JAK1/TYK2 (Homo sapiens) (UniProt P23458+P29597)
[12] = Thermodynamic solubility of the compound in pH 7.4 water buffer using crystalline solid sample; format: physicochemical; settings: read-out: Therm_solubility
Method in brief: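 Thermodynamic solubility measured from crystalline solid in water buffered at pH 7.4.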

Mus musculus [13] = assay: In vivo inhibition of JAK2 homodimer in Balb/c mouse assessed as inhibition of GM-CSF induced STAT5 phosphorylation in blood at 100 ug, it for 12 consecutive days; format: functional
Method in brief: (§2)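 After i.t. dosing in mouse, GM-CSF-induced phosphorylated STAT5 measured in blood; percent inhibition ± 95% CI from geometric means versus vehicle groups; N = 3.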

[14] = Oral bioavailability in rat at 1 mg/kg; format: ADME, organism-based; settings: in vivo
[15] = Drug metabolism in human liver microsomes assessed as UGT-mediated compound glucuronidation per mg protein in presence of microsomal activator Brij58 and cofactor UDPGA; format: ADME
Method in brief: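 Human liver microsomes supplemented with the activator Brij58 and cofactor UDPGA, NADPH omitted, to measure phase II glucuronidation turnover.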

JAK2/JAK1 (Homo sapiens) = JAK2/JAK1 (Homo sapiens) (UniProt P23458+O60674)
[16] = Chemical stability in pH 8 solution at 40 degC after 1 to 2 days; format: physicochemical; settings: buffer
Method in brief: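 Hydrolytic stability followed over 1–2 days at pH 8.0 and 40 °C; percent degradation recorded.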

Mus musculus [17] = assay: In vivo inhibition of JAK2 homodimer in Balb/c mouse assessed as inhibition of GM-CSF induced STAT5 phosphorylation in blood at 10 ug, it for 12 consecutive days; format: functional, organism-based; method in brief: as §2
[18] = Chemical stability at room temperature up to 6 weeks; format: physicochemical; settings: 1008 h
Method in brief: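 Crystalline solid stored at room temperature and at 40 °C/75% relative humidity for up to 6 weeks; chemical stability assessed.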

Rattus norvegicus [19] = assay: Intrinsic clearance in rat at 0.5 mg/kg, iv; format: ADME, organism-based; settings: in vivo
Mus musculus [20] = assay: In vivo inhibition of JAK1/JAK2 in Balb/c mouse assessed as inhibition of IL-6 induced STAT3 phosphorylation in lungs at 10 ug, it pretreated for 15 mins followed by IL-6 stimulation measured after 30 mins by ELISA relative to control; format: functional
Method in brief: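 Intratracheal dosing in mouse, then IL-6 given i.t.; phosphorylated STAT3 quantified in lung. Percent inhibition ± 95% CI from the difference in geometric means between vehicle/IL-6 and vehicle/saline groups; N = 6.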

Liver = assay: Metabolic stability in human liver microsomes assessed per mg protein; format: ADME, microsome
Method in brief: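 Metabolic stability measured as turnover in human liver microsomes.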

Rattus norvegicus [21] = assay: Genotoxicity in iv dosed rat after 7 days by peripheral blood micronucleus assay; format: toxicity, organism-based; settings: in vivo, 168 h
[22] = molecular target: T1, Tyrosine-protein kinase JAK2; assay: Inhibition of GST tagged human recombinant JAK2 catalytic domain expressed in baculovirus using peptide substrate preincubated for 60 mins followed by substrate addition and measured after 60 mins by microfluidic assay
Method in brief: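 Caliper microfluidic assay of peptide-substrate phosphorylation by the relevant JAK enzyme, run at 1 mM ATP; IC50 values are geometric means of at least three determinations.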

In the case of `CCc1cc(O)c(F)cc1-c1ccc2c(-c3nc4c([nH]3)CCN(C(=O)c3cnc(N5CCCCC5)cn3)C4)n[nH]c2c1`, the Vd [1] is reported as 1 L/kg, the Activity (Mus musculus [2]) is reported as “Non-Toxic” and the inhibition [3] is reported as greater than 50%. The CL (Canis familiaris [4]) was 18 mL/min/kg, the IC50 [5] was 5.2 µM and the inhibition [6] was greater than 50%. The fraction unbound at 0.5 h [7] was no more than 0.001, the inhibition [8] was greater than 50% and the Activity (Mus musculus [9]) was “Active”. The CL free (Canis familiaris [10]) was greater than 18000 mL/min/kg, the “inhibition (INH)” value (Mus musculus [11]) was 48% and the fIC50 (JAK1/TYK2 (Homo sapiens)) was 0.62 nM. For the same compound, the solubility thermodynamic [12] was 0.5 µM (≈ 0.283 µg/mL), the “inhibition (INH)” value (Mus musculus [13]) was less than 50% and the bioavailability [14] was less than 5%. The Drug metabolism [15] was 129 µL/min, the fIC50 (JAK2/JAK1 (Homo sapiens)) was 2.1 nM and the Stability [16] was “Stable”. The inhibition (Mus musculus [17]) was “inactive”, the Stability [18] was “Stable” and the CL (Rattus norvegicus [19]) was 48 mL/min/kg. The “inhibition (INH)” value (Mus musculus [20]) was 100%, the Stability (Liver) was 101 µL/min and the Activity (Rattus norvegicus [21]) was “Non-Toxic”. For the same compound, the IC50 [22] was 0.0231 µM.
